In PMC5774851 (Journal of medicinal chemistry, 2016):

Tests used:
[1] = In situ AFM measurement of L-cystine crystal step velocities; settings: aqueous 2 mM L-cystine; for V/V0 normalized step velocity @ 15 μM: 15 μM inhibitor; for V/V0 normalized step velocity @ 30 μM: 30 μM inhibitor; for V/V0 normalized step velocity @ 45 μM: 45 μM inhibitor
[2] = Chemical stability in pH 7.4 phosphate buffered saline at 37 °C by LC-MS; format: physicochemical
Method in brief: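 Test compound incubated in pH 7.4 phosphate-buffered saline at 37 °C. Loss of parent compound followed over time by LC-MS, and half-life taken from its disappearance.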

[3] = tested on: Slc3a1 knockout male mice; settings: knockout mouse model of cystinuria, previous study; cited from earlier work
[4] = tested on: Slc3a1 knockout male mice; experiment: In vivo activity in genetic mouse model of cystinuria; settings: 29.3 μmol/kg daily gavage for 4 weeks
Method in brief: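 Male Slc3a1 knockout mice in groups of six or seven received test compound at 29.3 μmol/kg by daily oral gavage for 4 weeks. Seven controls got water only. Read-out was the fraction of mice in each group that formed stones.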

[5] = L-cystine diamides in mouse urine after oral dosing; format: in vivo; settings: mice, daily gavage 29.3 μmol/kg, micromolar concentrations in urine
[6] = cited from earlier work

## COC(=O)[C@@H](N)CSSC[C@H](N)C(=O)OC [CDME, L-cystine dimethyl ester, reference compound]
Fluorescence assay; EC2x ratio vs CDME
  Ratio (improvement in potency over the control CDME): 1.0
[1]
  V/V0 normalized step velocity @ 15 μM: 0.4–0.65
  V/V0 normalized step velocity @ 30 μM: 0.27–0.54
  V/V0 normalized step velocity @ 45 μM: 0.21–0.48
[2]
  half-life: ~0.113 days
[3]
  Effect on stone size and stone burden: effective in reducing stone size and stone burden
  Effect on the number of mice that formed stones: no effect

## Cl.Cl.N[C@@H](CSSC[C@H](N)C(=O)N1CCOCC1)C(=O)N1CCOCC1 [Compound 1a, L-Cystine bismorpholide]
[1]
  V/V0 normalized step velocity @ 15 μM: 0.44–0.65
  V/V0 normalized step velocity @ 30 μM: 0.34–0.58
  V/V0 normalized step velocity @ 45 μM: 0.29–0.53
[2]
  half-life: 19.8 days
[4]
  Effectiveness in preventing stone formation: ineffective
[5]
  Oral bioavailability (found in urine after oral dosing): orally bioavailable

## CN1CCN(C(=O)[C@@H](N)CSSC[C@H](N)C(=O)N2CCN(C)CC2)CC1.Cl.Cl.Cl.Cl [Compound 1b, L-cystine bis(N′-methylpiperazide)]
[1]
  V/V0 normalized step velocity @ 15 μM: 0.52–0.66
  V/V0 normalized step velocity @ 30 μM: 0.32–0.50
  V/V0 normalized step velocity @ 45 μM: 0.30–0.40
[2]
  half-life: 46.2 days
[4]
  Effectiveness in preventing stone formation: effective
[5]
  Oral bioavailability (found in urine after oral dosing): orally bioavailable

## N[C@@H](CSSC[C@H](N)C(=O)O)C(=O)O [L-cystine]
Fluorescence assay; water, 25 °C, 72 h
  Concentration of L-cystine in the supernatant in the absence of inhibitor: approximately 1 mM
[6]
  Reported equilibrium concentration of L-cystine: 0.7 mM
